Data reported in article PMC7425423 (Brain Communications, 2020).

System: T98G, U87MG and E98
Test: Viability after Gefitinib
Type: cell-based, human
Conditions: 72 hours, 10 µM
In short: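 Cells were seeded at 3–5 × 10³/well in 96-well plates and allowed to attach. After 24 h the test compound was added, and viability was read at 72 h by CellTiter-Glo luminescence, normalized as % of control. U87MG and E98 were grown in DMEM and T98G in Eagle MEM, each with 10% heat-inactivated FBS, at 37°C and 5% CO2.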

SMILES: COc1cc2ncnc(Nc3ccc(F)c(Cl)c3)c2cc1OCCCN1CCOCC1 [Gefitinib]
- sensitivity of cell lines (viability): resistance
